Assay results as given in ChEMBL document CHEMBL4477159, “Anti-inflammatory Actions of (+)-3'α-Angeloxy-4'-keto-3',4'-dihydroseselin (Pd-Ib) against Dextran Sulfate Sodium-Induced Colitis in C57BL/6 Mice” (J Nat Prod, 2016).
The source made the active and inactive calls. The calls are words filed in the database; no cut-off is given here.

Assays:
Mus musculus [1] = test: Antiinflammatory activity in DSS-induced C57BL/6 mouse acute colitis model assessed as reduction in loss of body weight at 120 mg/kg administered by oral gavage after 9 days of induction; type: functional, organism-based
In short: (§1)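 Colitis induced in C57BL/6 mice with 2.0% (w/v) DSS in drinking water for 5 days; controls got distilled water. Saline vehicle, Pd-Ib (30, 60 or 120 mg/kg/day) or SASP (300 mg/kg/day) given by gavage through day 12. Weight, stool consistency and bleeding monitored daily. DAI combines weight-loss, stool and bleeding scores. On day 13, colon measured from ileo-cecal junction to anal verge. n = 8, mean ± SD.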

Mus musculus [2] = test: Antiinflammatory activity in DSS-induced C57BL/6 mouse acute colitis model assessed as reduction in loss of body weight at 30 to 60 mg/kg administered by oral gavage after 9 days of induction; type: functional, organism-based; in short: as §1
Mus musculus [3] = test: Antiinflammatory activity in DSS-induced C57BL/6 mouse acute colitis model assessed as lowering of disease activity index at 120 mg/kg administered by oral gavage from day 5 to day 12 measured on day 13 relative to DSS-treated control; type: functional, organism-based; in short: as §1
Mus musculus [4] = test: Antiinflammatory activity in DSS-induced C57BL/6 mouse acute colitis model assessed as attenuation of shortening of colon length at 60 to 120 mg/kg administered by oral gavage from day 5 to day 12 measured on day 13; type: functional, organism-based; in short: as §1
Mus musculus [5] = test: Antiinflammatory activity in DSS-induced C57BL/6 mouse acute colitis model assessed as protection against mucosal injury at 120 mg/kg administered by oral gavage from day 5 to day 12 measured on day 13 by hematoxylin/eosin staining-based microscopic analysis; type: functional, organism-based
In short: (§2)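 DSS colitis (2% w/v, 5 days) with daily gavage of saline, Pd-Ib (30–120 mg/kg) or SASP (300 mg/kg) through day 12; sacrifice day 13. Colons rinsed in ice-cold PBS, fixed overnight in 4% paraformaldehyde, paraffin-embedded. 5 μm sections H&E stained and graded on a 0–10 histological scale. n = 8, mean ± SD.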

Mus musculus [6] = test: Antiinflammatory activity in DSS-induced C57BL/6 mouse acute colitis model assessed as lowering of histological score at 30 to 120 mg/kg administered by oral gavage from day 5 to day 12 measured on day 13 by hematoxylin/eosin staining-based microscopic analysis; type: functional, organism-based; in short: as §2
Mus musculus [7] = test: Antiinflammatory activity in DSS-induced C57BL/6 mouse acute colitis model assessed as lowering of MPO activity in colon homogenate at 30 to 120 mg/kg administered by oral gavage from day 5 to day 12 measured on day 13; type: functional, organism-based
In short: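 Mice given DSS colitis and gavage treatment as above, sacrificed day 13. MPO activity in colon homogenate taken from the rate of optical density change; one unit gives an OD change of 1.0/min at 25 °C. Normalized to colon wet weight, expressed as units/mg tissue. n = 8.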

Mus musculus [8] = test: Antiinflammatory activity in DSS-induced C57BL/6 mouse acute colitis model assessed as lowering of IL-17A level administered by oral gavage from day 5 to day 12 measured on day 13; type: functional, organism-based
In short: (§3)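 Colon tissue from DSS-colitis mice dosed by gavage (day 13 harvest) homogenized in lysis buffer and spun at 16000g, 4 °C, 15 min. Cytokines in supernatant measured by multiplex bead immunoassay and reported as pg/mL. Protein determined by Bradford with BSA standard. n = 8, mean ± SD.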

Mus musculus [9] = test: Antiinflammatory activity in DSS-induced C57BL/6 mouse acute colitis model assessed as lowering of IL-6 level administered by oral gavage from day 5 to day 12 measured on day 13; type: functional, organism-based; in short: as §3
Mus musculus [10] = test: Antiinflammatory activity in DSS-induced C57BL/6 mouse acute colitis model assessed as lowering of IFN-gamma level administered by oral gavage from day 5 to day 12 measured on day 13; type: functional, organism-based; in short: as §3
Mus musculus [11] = test: Antiinflammatory activity in DSS-induced C57BL/6 mouse acute colitis model assessed as lowering of TNF-alpha level administered by oral gavage from day 5 to day 12 measured on day 13; type: functional, organism-based; in short: as §3
Mus musculus [12] = test: Antiinflammatory activity in DSS-induced C57BL/6 mouse acute colitis model assessed as increase of IL-10 level at 30 to 120 mg/kg administered by oral gavage from day 5 to day 12 measured on day 13 relative to DSS-treated control; type: functional, organism-based
Mus musculus [13] = test: Antiinflammatory activity in DSS-induced C57BL/6 mouse acute colitis model assessed as increase of IL-4 level at 30 to 120 mg/kg administered by oral gavage from day 5 to day 12 measured on day 13 relative to DSS-treated control; type: functional, organism-based; in short: as §3
Mus musculus [14] = test: Antiinflammatory activity in DSS-induced C57BL/6 mouse acute colitis model assessed as lowering of NO production at 30 to 120 mg/kg administered by oral gavage from day 5 to day 12 measured on day 13 by Griess assay; type: functional, organism-based
In short: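 On day 13 after DSS colitis and gavage dosing, frozen colon weighed and homogenized in 0.5% hexadecyltrimethylammonium bromide (100 mg tissue/mL). Spun at 16000g, 4 °C, 15 min. Supernatant nitrite measured with Griess reagent. n = 8, mean ± SD.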

Mus musculus [15] = test: Downregulation of elevated p-p38 level in colon homogenate of DSS-induced C57BL/6 mouse acute colitis model administered by oral gavage from day 5 to day 12 measured on day 13 by Western blot analysis; type: functional, organism-based
In short: (§4)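 Colonic tissue extracts from DSS-colitis mice gavaged through day 12 and sacrificed day 13. Lysed in RIPA buffer (pH 7.4) with phosphatase/protease inhibitors, run on 10% SDS-PAGE and immunoblotted for STAT3, p-STAT3, p38 and p-p38. Blots stripped and reprobed for β-actin as loading control.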

Mus musculus [16] = test: Downregulation of elevated p-STAT3 level in colon homogenate of DSS-induced C57BL/6 mouse acute colitis model administered by oral gavage from day 5 to day 12 measured on day 13 by Western blot analysis; type: functional, organism-based; in short: as §4
[17] = target: Signal transducer and activator of transcription 3 (Mus musculus) (UniProt P42227); test: Inhibition of LPS-induced STAT3 phosphorylation in mouse RAW264.7 cells at 20 ug/ml after 12 hrs by Western blot analysis; type: cell-based
Chain of Signal transducer and activator of transcription 3 (Mus musculus) (P42227 whole entry): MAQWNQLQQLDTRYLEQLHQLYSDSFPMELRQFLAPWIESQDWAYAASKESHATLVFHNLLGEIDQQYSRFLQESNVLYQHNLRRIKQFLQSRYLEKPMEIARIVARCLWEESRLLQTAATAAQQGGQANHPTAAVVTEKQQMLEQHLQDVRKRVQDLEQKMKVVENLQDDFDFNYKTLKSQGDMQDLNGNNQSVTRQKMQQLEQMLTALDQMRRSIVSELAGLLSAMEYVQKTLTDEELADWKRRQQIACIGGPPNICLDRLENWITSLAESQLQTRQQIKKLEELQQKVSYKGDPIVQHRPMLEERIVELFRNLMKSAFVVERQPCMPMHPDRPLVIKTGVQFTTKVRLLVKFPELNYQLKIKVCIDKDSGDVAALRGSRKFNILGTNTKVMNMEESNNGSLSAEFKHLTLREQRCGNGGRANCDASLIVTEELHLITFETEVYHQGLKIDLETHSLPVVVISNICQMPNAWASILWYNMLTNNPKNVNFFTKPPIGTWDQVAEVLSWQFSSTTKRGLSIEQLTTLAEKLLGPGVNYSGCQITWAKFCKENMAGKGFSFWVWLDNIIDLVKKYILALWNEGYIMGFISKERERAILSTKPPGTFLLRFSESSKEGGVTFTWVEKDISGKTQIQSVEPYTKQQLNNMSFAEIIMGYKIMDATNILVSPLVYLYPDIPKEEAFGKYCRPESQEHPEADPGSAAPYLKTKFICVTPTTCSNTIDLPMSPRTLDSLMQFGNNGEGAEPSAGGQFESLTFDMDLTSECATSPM
In short: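 RAW264.7 cells given LPS 1 μg/mL with or without Pd-Ib 20 μg/mL for 0–24 h, then harvested and lysed. p-STAT3 and β-actin detected by Western blot.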

[18] = target: Signal transducer and activator of transcription 3 (Mus musculus) (UniProt P42227); test: Inhibition of LPS-induced STAT3 phosphorylation in mouse RAW264.7 cells at 40 ug/ml after 24 hrs by Western blot analysis; type: cell-based
In short: (§5)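 RAW264.7 macrophages (DMEM, 10% FBS, 37 °C, 5% CO2) treated with LPS 1 μg/mL alone or with Pd-Ib 5, 10, 20 or 40 μg/mL for 24 h. Lysates in RIPA buffer, 10% SDS-PAGE, immunoblotted for phospho and total STAT3, JNK, ERK and p38; β-actin loading control.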

RAW264.7 [19] = test: Inhibition of LPS-induced IL-6 production in mouse RAW264.7 cells at 5 to 20 ug/ml after 24 hrs by ELISA; type: functional, cell-based
In short: (§6)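 RAW264.7 cells incubated 24 h with Pd-Ib (0, 5, 10, 20, 40 μg/mL), with or without LPS 1 μg/mL. IL-6 in the culture supernatant quantified by ELISA.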

[20] = target: MAP kinase p38 (Mus musculus) (UniProt P47811+O08911+Q9WUI1+Q9Z1B7); test: Inhibition of LPS-induced p38 phosphorylation in mouse RAW264.7 cells at 5 to 40 ug/ml after 24 hrs by Western blot analysis; type: cell-based; in short: as §5
RAW264.7 [21] = test: Inhibition of LPS-induced JNK phosphorylation in mouse RAW264.7 cells at 5 to 40 ug/ml after 24 hrs by Western blot analysis; type: cell-based; in short: as §5
RAW264.7 [22] = test: Inhibition of LPS-induced ERK phosphorylation in mouse RAW264.7 cells at 5 to 40 ug/ml after 24 hrs by Western blot analysis; type: cell-based; in short: as §5
RAW264.7 [23] = test: Inhibition of LPS-induced IL-6 production in mouse RAW264.7 cells at 40 ug/ml after 24 hrs by ELISA; type: functional, cell-based; in short: as §6
Mus musculus [24] = test: Antiinflammatory activity in DSS-induced C57BL/6 mouse acute colitis model assessed as lowering of disease activity index at 300 mg/kg administered by oral gavage from day 5 to day 12 measured on day 13 relative to DSS-treated control; type: functional, organism-based; in short: as §1
Mus musculus [25] = test: Antiinflammatory activity in DSS-induced C57BL/6 mouse acute colitis model assessed as protection against mucosal injury at 300 mg/kg administered by oral gavage from day 5 to day 12 measured on day 13 by hematoxylin/eosin staining-based microscopic analysis; type: functional, organism-based; in short: as §2
Mus musculus [26] = test: Antiinflammatory activity in DSS-induced C57BL/6 mouse acute colitis model assessed as lowering of IL-17A level at 300 mg/kg administered by oral gavage from day 5 to day 12 measured on day 13; type: functional, organism-based; in short: as §3
Mus musculus [27] = test: Antiinflammatory activity in DSS-induced C57BL/6 mouse acute colitis model assessed as lowering of IL-6 level at 300 mg/kg administered by oral gavage from day 5 to day 12 measured on day 13; type: functional, organism-based; in short: as §3

C/C=C(/C)C(=O)O[C@H]1C(=O)c2c(ccc3ccc(=O)oc23)OC1(C)C
Activity (Mus musculus [1]): Active
Activity (Mus musculus [2]): inactive
Activity (Mus musculus [3]): Active
Activity (Mus musculus [4]): Active
Activity (Mus musculus [5]): Active
Activity (Mus musculus [6]): Active
Activity (Mus musculus [7]): Active
Activity (Mus musculus [8]): Dose-dependent effect
Activity (Mus musculus [9]): Dose-dependent effect
Activity (Mus musculus [10]): Dose-dependent effect
Activity (Mus musculus [11]): Dose-dependent effect
Activity (Mus musculus [12]): inactive
Activity (Mus musculus [13]): Active
Activity (Mus musculus [14]): Active
Activity (Mus musculus [15]): Dose-dependent effect
Activity (Mus musculus [16]): Dose-dependent effect
inhibition [17]: Active
inhibition [18]: Active
inhibition (RAW264.7 [19]): Active
inhibition [20]: Active
inhibition (RAW264.7 [21]): Active
inhibition (RAW264.7 [22]): inactive
inhibition (RAW264.7 [23]): inactive

O=C(O)c1cc(/N=N/c2ccc(S(=O)(=O)Nc3ccccn3)cc2)ccc1O
Activity (Mus musculus [24]): Active
Activity (Mus musculus [25]): Active
Activity (Mus musculus [26]): Active
Activity (Mus musculus [27]): Active
